# From ChEMBL document CHEMBL1154539, “Identification of small molecules that inhibit GSK-3beta through virtual screening” (Bioorg Med Chem Lett, 2009)
# Activity calls are given as the source filed them. The calls are words filed in the database; no cut-off is given here.
# Experiments:
# [1] = molecular target: T1, Glycogen synthase kinase-3 beta (Homo sapiens, UniProt P49841); assay: Inhibition of GSK3-beta by ATP competitive inhibition based assay
# Summary of the method: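 GSK-3β enzyme velocity was measured with substrate across various ATP levels at increasing inhibitor concentrations. Mode of inhibition was read from Lineweaver–Burk double-reciprocal plots.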
# Target sequence in this assay (P49841 whole entry, looked up): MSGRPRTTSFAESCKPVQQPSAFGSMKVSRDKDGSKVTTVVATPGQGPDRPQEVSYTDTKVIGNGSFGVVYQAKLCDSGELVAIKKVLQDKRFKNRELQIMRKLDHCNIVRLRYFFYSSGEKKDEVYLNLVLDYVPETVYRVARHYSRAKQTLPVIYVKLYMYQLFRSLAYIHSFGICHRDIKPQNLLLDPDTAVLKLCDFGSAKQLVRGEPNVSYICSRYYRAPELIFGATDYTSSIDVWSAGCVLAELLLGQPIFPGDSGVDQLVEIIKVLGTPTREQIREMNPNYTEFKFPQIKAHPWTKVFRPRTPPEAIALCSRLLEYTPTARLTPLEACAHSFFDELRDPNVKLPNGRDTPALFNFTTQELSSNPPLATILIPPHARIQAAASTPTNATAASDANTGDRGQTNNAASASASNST
# [2] = Inhibition of CSNK2 at 100 uM
# [3] = molecular target: T1, Glycogen synthase kinase-3 beta; assay: Inhibition of GSK3-beta at 10 uM by Z'-LYTE kinase assay
# Summary of the method: (§1)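 Z'-LYTE fluorescence-ratio (FRET) kinase assay with GSK-3β and its peptide substrate. Relative inhibition was plotted against increasing compound concentrations and IC50 taken from the inhibition curves. […] is percent inhibition at a single 10 µM compound concentration.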
# Target sequence in this assay (P49841 whole entry, looked up): as above
# [4] = molecular target: T1, Glycogen synthase kinase-3 beta; assay: Inhibition of GSK3-beta by Z'-LYTE kinase assay; summary of the method: as §1
# Target sequence in this assay (P49841 whole entry): as the sequence (P49841 whole entry, looked up) above
# [5] = molecular target: T2, Protein kinase C alpha type (Homo sapiens, UniProt P17252); assay: Inhibition of PKCalpha at 100 uM
# [6] = molecular target: Cyclin-dependent kinase 1 (Homo sapiens) (UniProt P06493); assay: Inhibition of CDK1 at 100 uM
# Cyclin-dependent kinase 1 (Homo sapiens), sequence (P06493 whole entry, looked up): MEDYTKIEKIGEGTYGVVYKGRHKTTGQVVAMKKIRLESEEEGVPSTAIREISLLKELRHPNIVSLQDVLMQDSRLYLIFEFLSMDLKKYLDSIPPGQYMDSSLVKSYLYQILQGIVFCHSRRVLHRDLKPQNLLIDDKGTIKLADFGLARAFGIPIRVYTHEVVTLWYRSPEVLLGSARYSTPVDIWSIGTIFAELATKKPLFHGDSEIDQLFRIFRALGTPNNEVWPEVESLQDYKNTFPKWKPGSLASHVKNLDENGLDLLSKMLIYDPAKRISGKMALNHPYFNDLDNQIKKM
# [7] = molecular target: T2, Protein kinase C alpha type; assay: Inhibition of PKCalpha
# Summary of the method: (§2)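 Counter-screen kinases (PKA, CSNK2, PKC, CDK1) were run under near-identical reaction conditions per the manufacturer's instructions, each with its own suitable substrate. Values are percent inhibition at a single 100 µM compound concentration, or IC50 in µM.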
# [8] = Inhibition of PKA at 100 uM
# [9] = Inhibition of PKA; summary of the method: as §2
# [10] = molecular target: T1, Glycogen synthase kinase-3 beta; assay: Inhibition of GSK3-beta in myoblasts assessed as beta-casein accumulation at 2 uM after 3 hrs by immunoblot; settings: in the assay text read “beta-catenin” for “beta-casein”
# Summary of the method: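 C2C12 myoblasts plated at 5 × 10⁵ were exposed to compound at 2 µM for 3 h. Cells were lysed for total protein, run on SDS–PAGE and immunoblotted with anti-β-catenin antibody.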
# Target sequence in this assay (P49841 whole entry, looked up): as the sequence (P49841 whole entry, looked up) above
Compound,Activity [1],inhibition [2] [%],inhibition [3] [%],IC50 [4] [µM],inhibition [5] [%],inhibition [6] [%],IC50 [7] [µM],inhibition [8] [%],IC50 [9] [µM],Activity [10]
CCOC(=O)Cn1sc(=O)n(-c2cccc(C(=O)OCC)c2)c1=O,Active,21,84,0.467,89,18,5.3,87,2.2,Active
O=c1sn(-c2ccccc2)c(=O)n1CCCl,Active,17,74,0.548,84,0,5.8,35,–,–
CCn1sc(=O)n(Cc2ccccc2)c1=O,–,30,65,7.15,88,15,13.8,30,–,–
O=c1sn(CCc2ccccc2)c(=O)n1Cc1ccc(F)cc1,–,31,80,1.86,51,20,38.7,20,–,–
CCOC(=O)Cn1sc(=O)n(CC(=O)N2CCCCC2)c1=O,–,21,65,0.539,93,15,4.1,75,17,–
CCOC(=O)Cn1sc(=O)n(-c2ccc(C(=O)OCC)cc2)c1=O,–,36,75,1.01,78,12,48.3,81,6.9,–
